Reference: ChEMBL document CHEMBL1124844, “Synthesis and biological activities of novel 5-(2-acylethynyl)uracils” (J Med Chem, 1990)

Assays:
[1] = Drug evaluation at the dose of 20 mg/kg by calculating fluid weight; 0.8/2; assay type: functional, Mus musculus
Method in brief: (§1)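 EAC cells drawn from Swiss mouse bearing a 10–20 day tumor, diluted and counted; Swiss mice (18–20 g) inoculated ip with 1 × 10⁶ cells in 0.2 mL on day 0. Dosing ip once daily on days 1–7, in normal saline with 10% propylene glycol; controls given vehicle. Five animals per dose group. Tumor cell counts and ascitic fluid weight compared, treated (T) vs control (C).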

[2] = Percent inhibition of ascites cell at the dose of 20 mg/kg; assay type: functional; details: Mus musculus; method in brief: as §1
[3] = Drug evaluation at the dose of 20 mg/kg by counting the average ascites cells number; 35/150; assay type: functional, Mus musculus; method in brief: as §1
[4] = Effect on the survival of mice bearing ascites tumor at the dose of 20 mg/kg; assay type: functional, Mus musculus
Method in brief: (§2)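 Swiss mice (18–20 g) inoculated ip on day 0 with 1 × 10⁶ EAC cells drawn from a 10–20 day donor tumor. Compounds homogenized in normal saline with 10% propylene glycol and given ip starting 24 h later, as single dose or daily for 7 days. Five mice per dose; vehicle-only controls. Survival read as median survival time (days).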

[5] = Effect on the survival of mice bearing ascites tumor in extremes treated at the dose of 210 mg/kg; assay type: functional, Mus musculus
Method in brief: (§3)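 EAC-bearing Swiss mice given ip compound in saline/10% propylene glycol, single dose or daily for 7 days, starting 24 h after ip inoculation of 1 × 10⁶ cells. Five mice per dose; vehicle controls. Value is the range (shortest to longest) of survival days in the treated group.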

CCRF-CEM [6] = test: (§4) Effect on CCRF-CEM cells in culture; assay type: functional, cell-based; details: Homo sapiens
Method in brief: (§5)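 Murine L1210/0 leukemia and human CCRF-CEM lymphoblastoid cells incubated at 37 °C for 48 h over a range of compound concentrations. Growth inhibition read as IC50 (μM).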

[7] = Effect on the survival of mice bearing ascites tumor in percent controls at the dose of 140 mg/kg; assay type: functional, Mus musculus
Method in brief: (§6)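 Swiss mice inoculated ip with 1 × 10⁶ EAC cells, then treated ip with compound in saline/10% propylene glycol, single dose or 7 daily doses, starting 24 h later. Five mice per dose; vehicle controls. Treated median survival time expressed as percent of control; >125 counted active.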

[8] = Effect on the survival of mice bearing ascites tumor in extremes treated at the dose of 20 mg/kg; assay type: functional, Mus musculus; method in brief: as §3
[9] = Effect on the survival of mice bearing ascites tumor in extremes treated at the dose of 140 mg/kg; assay type: functional, Mus musculus; method in brief: as §3
[10] = Effect on the survival of mice bearing ascites tumor in percent controls at the dose of 20 mg/kg; assay type: functional, Mus musculus; method in brief: as §6
[11] = Effect on the survival of mice bearing ascites tumor at the dose of 30 mg/kg; assay type: functional, Mus musculus; method in brief: as §2
[12] = Effect on the survival of mice bearing ascites tumor in extremes treated at the dose of 30 mg/kg; assay type: functional, Mus musculus; method in brief: as §3
[13] = Percent inhibition of ascitic fluid at the dose of 20 mg/kg; assay type: functional; details: Mus musculus; method in brief: as §1
[14] = Effect on the survival of mice bearing ascites tumor at the dose of 210 mg/kg; assay type: functional, Mus musculus; method in brief: as §2
[15] = Effect on the survival of mice bearing ascites tumor at the dose of 140 mg/kg; assay type: functional, Mus musculus; method in brief: as §2
[16] = Effect on the survival of mice bearing ascites tumor in percent controls at the dose of 210 mg/kg; assay type: functional, Mus musculus; method in brief: as §6
L1210 [17] = test: (§7) Effect on L1210/0 cells in culture; assay type: functional, cell-based; details: Mus musculus; method in brief: as §5
[18] = Effect on the survival of mice bearing ascites tumor in percent controls at the dose of 30 mg/kg; assay type: functional, Mus musculus; method in brief: as §6
[19] = Drug evaluation at the dose of 20 mg/kg by counting the average ascites cells number; 100/123; assay type: functional, Mus musculus; method in brief: as §1
[20] = Drug evaluation at the dose of 20 mg/kg by calculating fluid weight; 2/2.5; assay type: functional, Mus musculus; method in brief: as §1
CCRF-CEM [21] = test: Effect on CCRF-CEM cells (human lymphoblastoid cells) in culture; assay type: functional, cell-based; method in brief: as §5
[22] = Effect on the survival of mice bearing ascites tumor in percent controls at the dose of 70 mg/kg; assay type: functional, Mus musculus; method in brief: as §6
[23] = Effect on the survival of mice bearing ascites tumor at the dose of 70 mg/kg; assay type: functional, Mus musculus; method in brief: as §2
[24] = Effect on the survival of mice bearing ascites tumor in extremes treated at the dose of 70 mg/kg; assay type: functional, Mus musculus; method in brief: as §3
[25] = Effect on the survival of mice bearing ascites tumor in extremes treated at the dose of 10 mg/kg; assay type: functional, Mus musculus; method in brief: as §3
[26] = Effect on the survival of mice bearing ascites tumor in percent controls at the dose of 10 mg/kg; assay type: functional, Mus musculus; method in brief: as §6
[27] = Effect on the survival of mice bearing ascites tumor at the dose of 10 mg/kg; assay type: functional, Mus musculus; method in brief: as §2
L1210 [28] = test: Effect on L1210/0 cells (mouse leukemia cells) in culture
[29] = Drug evaluation at the dose of 20 mg/kg by counting the average ascites cells number; 59/165; assay type: functional, Mus musculus; method in brief: as §1
CCRF-CEM [30] = test: as §4; assay type: functional, cell-based; details: Homo sapiens; remark: listed apart in the source
Method in brief: (§8)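 CCRF-CEM human lymphoblastoid or L1210/0 mouse leukemia cells incubated with a range of compound concentrations at 37 °C for 48 h; IC50 (μM) taken from cell growth.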

L1210 [31] = test: as §7; assay type: functional, cell-based; details: Mus musculus; method in brief: as §8; remark: listed apart in the source

SMILES | inhibition in vivo at 20 mg/kg [2] [%] | Survival treated [4] | Extremes treated [5] | Controls [7] [%] | Extremes treated [8] | Extremes treated [9] | Controls [10] [%] | Survival treated [11] | Extremes treated [12] | inhibition in vivo at 20 mg/kg [13] [%] | Survival treated [14] | Survival treated [15] | Controls [16] [%] | IC50 (L1210 [17]) [nM] | Controls [18] [%] | IC50 (CCRF-CEM [21]) [nM] | further results
O=C(C#Cc1cnc(O)nc1O)c1ccccc1 | 76 | 22 | 22 | 281 | 23 | 39 | 169 | 17.5 | 18 | 60 | 21.5 | 36.5 | 165 | 650 | 134 | – | T/C [1]: 0.4; T/C [3]: 0.233; IC50 (CCRF-CEM [6]): 2000 nM
COc1ccc(C(=O)C#Cc2cnc(O)nc2O)cc1 | 19.1 | 18 | 16 | 127 | 19 | 15 | 164 | 12 | 13 | 20 | 14 | 14 | 127 | 2000 | 109 | 2300 | T/C [19]: 0.813; T/C [20]: 0.8
Cc1ccc(C(=O)C#Cc2cnc(O)nc2O)cc1 | – | 20.5 | – | 300 | 23 | 35 | 178 | – | – | – | – | 34.5 | – | – | – | 2250 | Controls [22]: 260%; Survival treated [23]: 30; Extremes treated [24]: 31; Extremes treated [25]: 14; Controls [26]: 113%; Survival treated [27]: 13; IC50 (L1210 [28]): 1900 nM
O=C(C#Cc1cnc(O)nc1O)c1ccccc1Cl | 64.2 | 16.5 | 27 | 127 | 17 | 18 | 127 | 18.5 | 20 | 37.5 | 26.5 | 16.5 | 204 | 2000 | 142 | 2200 | T/C [29]: 0.358
O=c1[nH]cc(F)c(=O)[nH]1 [FLUOROURACIL] | – | 41 | – | 92 | 45 | 14 | 342 | – | – | – | – | 11 | – | – | – | – | IC50 (CCRF-CEM [30]): 2000 nM; IC50 (L1210 [31]): 300 nM
